RAM network inh = yeast RAM network inhibition | S. cerevisiae dse1pr::URA3 reporter, 5-FOA growth OD615, 2 d; analog-sensitive cbk1-as2 kinase mutant strain | inhibition, % at 50 µM | actives 1.8% (n = 190,000);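 active = inhibition above a set limit, 3 SD over mean compound inhibition, cut at about 8.4% in these data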;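 note: 0% = DMSO-only wells with no growth and 100% = 10 µM 1-NA-PP1 full growth; inhibition rescues growth on 5-FOA so higher OD means more RAM inhibition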
Measles CPE = protection of cells from measles virus; Measles virus-infected cells, CPE protection, absorbance; protection (pct of control), % at 4 µM; actives 1.5% (n = 140,000); AID 841; in the data active = protection mostly above about 24%, no sharp cut-off; inactive = mostly below about 26%
BB579 growth dn = reduces growth of yeast BB579 in restrictive medium | inhibition, % at 10 µM | S. cerevisiae BB579 growth, OD615, 48 h | actives 0.51% (n = 140,000);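 active = inhibition above a set limit, 3 SD over the mean compound inhibition, cut at about 44% in these data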
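Assay system – yeast BB579 (DeaD) · Dosing – single compound dose of 10 µM, 0.25% DMSO final · Detection – OD615 turbidity measurement · Buffer or medium – CSMM-D restrictive synthetic medium containing dextrose (glucose) · Benchmarks – positive control amphotericin B 10 µg/mL · Incubation – 48 h exposure, 30 °C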
Yeast lifespan up = yeast lifespan extension | S. cerevisiae growth with nicotinamide, OD615; deaD strain in restrictive glucose medium | inhibition of the nicotinamide effect, % at 10 µM | actives 0.68% (n = 130,000);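 active = inhibition above a set limit, placed 3 SD over the median of all compounds, cut at about 26% in these data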;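 note: 0% = nicotinamide-treated wells and 100% = cells grown without nicotinamide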
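Assay system: engineered S. cerevisiae DeaD replicative-lifespan strain, galactose-grown log-phase cells; Buffer or medium: CSMM-D glucose medium, restrictive; Probe or stimulus: nicotinamide 1.5 mM; Compound: single dose 10 µM compound, 0.25% DMSO; Schedule: 4 h preincubation then 48 h treatment at 30 °C; Technique: OD615 measurement.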
Active calls of the source: *; . = not tested or not shown. A selection: hits, their analogues and other compounds. The true share with any hit is near 3.6%.

SMILES	RAM network inh	Measles CPE	BB579 growth dn	Yeast lifespan up
COc1cccc(NC(=O)CCC(=O)NCc2ccco2)c1	0.8	85.8*	-44.4	5.0
COc1ccc(CCNC(=O)COC(=O)CCC(=O)c2ccc(F)cc2)cc1OC	-0.5	.	.	.
Cc1cc(C)c2oc(C(=O)Nc3ccc(S(=O)(=O)N4CCCC(C)C4)cc3)cc(=O)c2c1 (configuration not stated)	9.2*	13.9	-26.6	-5.7
COC(=O)CCC(=O)COc1ccc(OC)cc1C#N	2.2	15.1	-29.1	-14.6
O=C(NCC1CCCO1)c1c(O)c2ccccc2[nH]c1=O (configuration not stated)	1.6	4.5	-17.9	56.7*
COc1ccc(C2NC(=S)NC3=C2CCc2cc(OC)ccc23)cc1 (configuration not stated)	4.3	2.6	-27.7	-3.3
O=C1c2ccccc2C(=O)c2c1cccc2N1CCOCC1	0.8	28.8	56.9*	-20.4
COc1ccc(OC)c(NC(=O)CSc2ccc3ccccc3c2)c1	8.4	7.5	-9.4	-7.8
CC(C)N(Cc1nc(-c2ccc(Cl)cc2)no1)Cc1nccn1C	0.0	.	.	.
Cc1ccnc(SCc2cc(=O)c(OC(=O)c3ccccc3)co2)n1	-0.9	.	.	.
O=C(CN1CCN(c2ncc(C(F)(F)F)cc2Cl)CC1)N1CCN(c2ncc(C(F)(F)F)cc2Cl)CC1	2.9	10.2	-2.1	-9.7
[O-]c1c[n+](-c2ccc(-[n+]3cc([O-])on3)cc2)no1	2.2	.	.	.
O=C(N/N=C/c1ccccc1)c1c(O)c2ccccc2[nH]c1=O	0.5	7.4	-28.7	58.9*
CCN(CC)S(=O)(=O)c1ccc2c(c1)C(=NO)c1cc(S(=O)(=O)N(CC)CC)ccc1-2	10.3*	4.8	-46.2	.
CC(C)c1ccccc1NC(=O)Cn1c(-c2ccccc2Cl)nc2ccccc21	0.8	4.9	-1.9	3.1
C=CCNC(=S)N/N=C(\C)c1ccccn1	-0.3	13.0	93.2*	-9.5
COc1cc(/C=C/C(=O)OCC(=O)Nc2ccc(NC(C)=O)cc2)cc(S(=O)(=O)N2CCc3ccccc32)c1OC	10.3*	.	.	.
COc1ccc(-c2nc(N)ncc2Oc2ccccc2Br)c(O)c1	3.5	4.5	-37.4	-6.7
CCc1ccc(/C=C2\SC(=S)N(CCC(=O)NC3=NCCS3)C2=O)cc1	9.3*	.	.	.
COc1ccc2[nH]cc(CCNS(=O)(=O)Cc3ccccc3)c2c1	1.5	.	.	.
COc1ccc(CNC(=O)Cn2nnc(-c3ccc(NC(=O)C4CCCCC4)cc3)n2)cc1	9.0*	10.9	-29.9	-1.1
Cc1cc(Cl)c(OCCCN(C)C)c(Br)c1	0.6	47.7*	-22.9	1.3
O=C(CN1C(=O)NC2(CCSC2)C1=O)NCc1ccccc1 (configuration not stated)	2.5	.	.	.
CC(C)(C)NC(=O)C(c1cccs1)N(Cc1ccc(F)cc1)C(=O)c1csnn1 (configuration not stated)	2.1	.	.	.
Oc1ccc2n[nH]nc2c1	0.7	4.7	-30.6	8.6
SMILES	RAM network inh	Measles CPE	BB579 growth dn	Yeast lifespan up
O=C(NCc1ccco1)c1ccc(COCC(F)(F)C(F)F)cc1	0.5	32.7*	-35.2	-3.6
COC(=O)c1ccc(/C=N/NC(=S)NCCN2CCOCC2)cc1	0.6	.	.	.
CCCn1c(=O)c(C(=O)NCc2ccncc2)c(O)c2ccccc21	-0.6	0.3	-7.1	27.9*
Cn1c(=O)c2c(nc(SCCN3CCCCC3)n2Cc2ccccc2)n(C)c1=O	0.9	76.1*	-1.6	-2.2
CCOc1ncccc1C(=O)OC(C)C(=O)NC(=O)NC1CCCCC1 (configuration not stated)	-0.5	.	.	.
Cc1cc(N=Cc2c(O)ccc3ccccc23)no1	-0.3	9.7	-13.0	43.3*
O=C(CC1CCC1)NC(c1ccccc1)c1ccccc1	1.2	.	.	.
O=C(CSc1cccc[n+]1[O-])Nc1ccc2c(c1)OCO2	-0.7	.	.	.
OCc1ccc(O)c2ncccc12	3.4	0.6	96.2*	-21.1
O=C(CC1SC(=O)N(Cc2cccc3ccccc23)C1=O)Nc1nccs1 (configuration not stated)	3.9	1.5	-35.2	0.2
Nc1nc(-c2ccccc2)c(N=Nc2ccccc2Cl)s1	9.2*	4.0	-22.0	-2.1
COc1ccc(-n2ncc3c(=O)n(CC(=O)Nc4ccc(S(=O)(=O)N5CCOCC5)cc4)cnc32)cc1	4.0	59.8*	-36.3	2.1
CC(C)CNC(=O)CN(c1cccc(Cl)c1)S(C)(=O)=O	0.3	.	.	.
COCC(=O)Nc1cc(OC)ccc1OC	0.8	11.1	-17.4	-4.8
CCN(CC)C1CCCCC1NS(=O)(=O)c1ccc(Cl)cc1 (configuration not stated)	0.6	10.2	8.7	-15.0
